According to ChEMBL document CHEMBL3627597, “Synthesis of Fluorine-Containing Phosphodiesterase 10A (PDE10A) Inhibitors and the In Vivo Evaluation of F-18 Labeled PDE10A PET Tracers in Rodent and Nonhuman Primate” (J Med Chem, 2015):

Legend:
[1] = test system: Kidney; experiment: Biodistribution in Sprague-Dawley rat kidney at 1.48 to 2.22 MBq, iv measured at 30 mins by gamma counting analysis; type: ADME, organism-based; settings: in vivo, 0.5 h
Procedure, shortened: (§1)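 Male Sprague-Dawley rats (250 - 400 g), tail-vein injection of 1.48 - 2.22 MBq radiotracer under 2.5% isoflurane in oxygen; n=4 per time point, euthanized at 5, 30 and 60 min p.i. Brain regions obtained by gross dissection; peripheral tissues collected. Samples weighed, gamma-counted against a diluted-injectate standard; %ID/g calculated.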

[2] = test system: Liver; experiment: Biodistribution in Sprague-Dawley rat liver at 1.48 to 2.22 MBq, iv measured at 5 mins by gamma counting analysis; type: ADME, organism-based; settings: in vivo; procedure, shortened: as §1
[3] = test system: Bone; experiment: Biodistribution in Sprague-Dawley rat bone at 1.48 to 2.22 MBq, iv measured at 5 mins by gamma counting analysis; type: ADME, organism-based, Bone element; settings: in vivo; procedure, shortened: as §1
[4] = test system: Rattus norvegicus; experiment: Biodistribution in Sprague-Dawley rat fat tissue at 1.48 to 2.22 MBq, iv measured at 30 mins by gamma counting analysis; type: ADME, organism-based, Adipose tissue; settings: in vivo, 0.5 h; procedure, shortened: as §1
[5] = test system: Kidney; experiment: Biodistribution in Sprague-Dawley rat kidney at 1.48 to 2.22 MBq, iv measured at 60 mins by gamma counting analysis; type: ADME, organism-based; settings: in vivo, 1 h; procedure, shortened: as §1
[6] = test system: Muscle tissue; experiment: Biodistribution in Sprague-Dawley rat muscle at 1.48 to 2.22 MBq, iv measured at 60 mins by gamma counting analysis; type: ADME, organism-based; settings: in vivo, 1 h; procedure, shortened: as §1
[7] = test system: Rattus norvegicus; experiment: Biodistribution in Sprague-Dawley rat fat tissue at 1.48 to 2.22 MBq, iv measured at 60 mins by gamma counting analysis; type: ADME, organism-based, Adipose tissue; settings: in vivo, 1 h; procedure, shortened: as §1
[8] = test system: Muscle tissue; experiment: Biodistribution in Sprague-Dawley rat muscle at 1.48 to 2.22 MBq, iv measured at 30 mins by gamma counting analysis; type: ADME, organism-based; settings: in vivo, 0.5 h; procedure, shortened: as §1
[9] = test system: Muscle tissue; experiment: Biodistribution in Sprague-Dawley rat muscle at 1.48 to 2.22 MBq, iv measured at 5 mins by gamma counting analysis; type: ADME, organism-based; settings: in vivo; procedure, shortened: as §1
[10] = test system: Nucleic Acid; experiment: Ratio of drug level in striatum to cerebellum in cynomolgus monkey at 185 to 259 MBq, iv measured at 40 mins by micro PET image analysis; type: ADME, organism-based, Macaca fascicularis; settings: in vivo
Procedure, shortened: (§2)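 Adult male cynomolgus macaques (~4–6 kg), three independent PET studies per tracer on a microPET Focus 220. Animals fasted 12 h and anesthetized with ketamine (10 mg/kg) plus glycopyrrolate (0.13 mg/kg) i.m. A 10 min positioning transmission scan and a 45 min attenuation transmission scan were run, then a 3 h dynamic emission scan after venous tracer injection. Regional TACs came from ROIs, expressed as SUV (body weight, injected dose).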

[11] = test system: Striatum; experiment: Biodistribution in Sprague-Dawley rat striatum at 1.48 to 2.22 MBq, iv measured at 30 mins by gamma counting analysis; type: ADME, organism-based; settings: in vivo, 0.5 h; procedure, shortened: as §1
[12] = Metabolic stability in cynomolgus monkey plasma assessed as compound remaining at 185 to 259 MBq, iv measured at 90 mins by HPLC analysis; type: ADME, organism-based, Macaca fascicularis; settings: read-out: Stability
Procedure, shortened: (§3)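 Arterial blood (~1.5 mL) drawn at 2, 15, 30, 60 and 90 min p.i. into heparinized syringes, then centrifuged to plasma. Plasma deproteinated with 2 parts ice-cold methanol. Extract run on C-18 HPLC, MeCN/0.1 M ammonium formate pH 4.5, 0.9 mL/min, UV 254 nm. 1-min fractions over 16 min were well-counted and decay-corrected; parent percentage taken from recovered activity.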

[13] = test system: Blood; experiment: Biodistribution in Sprague-Dawley rat blood at 1.48 to 2.22 MBq, iv measured at 30 mins by gamma counting analysis; type: ADME, organism-based; settings: in vivo, 0.5 h; procedure, shortened: as §1
[14] = test system: Kidney; experiment: Biodistribution in Sprague-Dawley rat kidney at 1.48 to 2.22 MBq, iv measured at 5 mins by gamma counting analysis; type: ADME, organism-based; settings: in vivo; procedure, shortened: as §1
[15] = test system: Plasma; experiment: Retention time of the compound in cynomolgus monkey plasma at 185 to 259 MBq, iv by HPLC analysis; type: ADME, organism-based, Macaca fascicularis; procedure, shortened: as §3
[16] = test system: Nucleic Acid; experiment: Ratio of drug level in striatum to temporal region in cynomolgus monkey at 185 to 259 MBq, iv measured at 40 mins by micro PET image analysis; type: ADME, organism-based, Macaca fascicularis; settings: in vivo; procedure, shortened: as §2
[17] = test system: Caudate; experiment: Drug uptake in cynomolgus monkey caudate at 185 to 259 MBq, iv measured over 180 mins by micro PET image analysis; type: ADME, organism-based, Macaca fascicularis, Caudate nucleus; settings: in vivo, 3 h
Procedure, shortened: (§4)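 Adult male cynomolgus macaques (~4–6 kg), three studies per tracer, fasted 12 h. Induction with ketamine 10 mg/kg plus glycopyrrolate 0.13 mg/kg i.m. Transmission scans of 10 min for positioning and 45 min for attenuation correction, then a 3 h dynamic microPET emission scan after venous injection of 185 - 259 MBq. ROI time-activity curves expressed as SUV (body weight and injected dose).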

[18] = test system: Nucleic Acid; experiment: Ratio of drug level in striatum to cortex in Sprague-Dawley rat at 1.48 to 2.22 MBq, iv measured at 5 to 30 mins by gamma counting analysis; type: ADME, organism-based; settings: in vivo
Procedure, shortened: (§5)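 Striatum, cerebellum and cortex obtained by gross dissection from Sprague-Dawley rats (250 - 400 g, n=4 per time point) after tail-vein injection of 1.48 - 2.22 MBq under isoflurane anesthesia. Tissues weighed and gamma-counted with an injectate standard to give %ID/g; ratios taken from striatal versus non-target uptake.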

[19] = Ratio of drug level in striatum to cerebellum in Sprague-Dawley rat at 1.48 to 2.22 MBq, iv measured at 5 to 30 mins by gamma counting analysis; type: ADME, organism-based; settings: in vivo; procedure, shortened: as §5
[20] = test system: Bone; experiment: Biodistribution in Sprague-Dawley rat bone at 1.48 to 2.22 MBq, iv measured at 30 mins by gamma counting analysis; type: ADME, organism-based, Bone element; settings: in vivo, 0.5 h; procedure, shortened: as §1
[21] = test system: Putamen; experiment: Drug uptake in cynomolgus monkey putamen at 185 to 259 MBq, iv measured over 180 mins by micro PET image analysis; type: ADME, organism-based, Macaca fascicularis; settings: in vivo, 3 h; procedure, shortened: as §4
[22] = test system: Brain; experiment: Biodistribution in Sprague-Dawley rat brain at 1.48 to 2.22 MBq, iv measured at 60 mins by gamma counting analysis; type: ADME, organism-based; settings: in vivo, 1 h; procedure, shortened: as §1
[23] = test system: Nucleic Acid; experiment: Ratio of drug level in striatum to midbrain region in cynomolgus monkey at 185 to 259 MBq, iv measured at 40 mins by micro PET image analysis; type: ADME, organism-based, Macaca fascicularis, Brain; settings: in vivo; procedure, shortened: as §2
[24] = test system: Brain; experiment: Biodistribution in Sprague-Dawley rat brain at 1.48 to 2.22 MBq, iv measured at 5 mins by gamma counting analysis; type: ADME, organism-based; settings: in vivo; procedure, shortened: as §1
[25] = test system: Nucleic Acid; experiment: Ratio of drug level in striatum to occipital in cynomolgus monkey at 185 to 259 MBq, iv measured at 40 mins by micro PET image analysis; type: ADME, organism-based, Macaca fascicularis; settings: in vivo; procedure, shortened: as §2
[26] = test system: Rattus norvegicus; experiment: Biodistribution in Sprague-Dawley rat fat tissue at 1.48 to 2.22 MBq, iv measured at 5 mins by gamma counting analysis; type: ADME, organism-based, Adipose tissue; settings: in vivo; procedure, shortened: as §1
[27] = Metabolic stability in cynomolgus monkey plasma assessed as compound remaining at 185 to 259 MBq, iv measured at 30 mins by HPLC analysis; type: ADME, organism-based, Macaca fascicularis; settings: read-out: Stability; procedure, shortened: as §3
[28] = test system: Blood; experiment: Biodistribution in Sprague-Dawley rat blood at 1.48 to 2.22 MBq, iv measured at 5 mins by gamma counting analysis; type: ADME, organism-based; settings: in vivo; procedure, shortened: as §1
[29] = test system: Nucleic Acid; experiment: Ratio of drug level in striatum to frontal in cynomolgus monkey at 185 to 259 MBq, iv measured at 40 mins by micro PET image analysis; type: ADME, organism-based, Macaca fascicularis; settings: in vivo; procedure, shortened: as §2
[30] = test system: Blood; experiment: Biodistribution in Sprague-Dawley rat blood at 1.48 to 2.22 MBq, iv measured at 60 mins by gamma counting analysis; type: ADME, organism-based; settings: in vivo, 1 h; procedure, shortened: as §1
[31] = test system: Nucleic Acid; experiment: Ratio of drug level in striatum to hippocampus in cynomolgus monkey at 185 to 259 MBq, iv measured at 40 mins by micro PET image analysis; type: ADME, organism-based, Macaca fascicularis; settings: in vivo; procedure, shortened: as §2
[32] = test system: Liver; experiment: Biodistribution in Sprague-Dawley rat liver at 1.48 to 2.22 MBq, iv measured at 30 mins by gamma counting analysis; type: ADME, organism-based; settings: in vivo, 0.5 h; procedure, shortened: as §1
[33] = test system: Nucleic Acid; experiment: Ratio of drug level in striatum to white matter in cynomolgus monkey at 185 to 259 MBq, iv measured at 40 mins by micro PET image analysis; type: ADME, organism-based, Macaca fascicularis; settings: in vivo; procedure, shortened: as §2
[34] = test system: Brain; experiment: Biodistribution in Sprague-Dawley rat brain at 1.48 to 2.22 MBq, iv measured at 30 mins by gamma counting analysis; type: ADME, organism-based; settings: in vivo, 0.5 h; procedure, shortened: as §1
[35] = Metabolic stability in cynomolgus monkey plasma assessed as compound remaining at 185 to 259 MBq, iv measured at 15 mins by HPLC analysis; type: ADME, organism-based, Macaca fascicularis; settings: read-out: Stability; procedure, shortened: as §3
[36] = test system: Bone; experiment: Biodistribution in Sprague-Dawley rat bone at 1.48 to 2.22 MBq, iv measured at 60 mins by gamma counting analysis; type: ADME, organism-based, Bone element; settings: in vivo, 1 h; procedure, shortened: as §1
[37] = test system: Liver; experiment: Biodistribution in Sprague-Dawley rat liver at 1.48 to 2.22 MBq, iv measured at 60 mins by gamma counting analysis; type: ADME, organism-based; settings: in vivo, 1 h; procedure, shortened: as §1
[38] = Metabolic stability in cynomolgus monkey plasma assessed as compound remaining at 185 to 259 MBq, iv measured at 2 mins by HPLC analysis; type: ADME, organism-based, Macaca fascicularis; settings: read-out: Stability; procedure, shortened: as §3
[39] = Metabolic stability in cynomolgus monkey plasma assessed as compound remaining at 185 to 259 MBq, iv measured at 60 mins by HPLC analysis; type: ADME, organism-based, Macaca fascicularis; settings: read-out: Stability; procedure, shortened: as §3

Compound `Cn1cc(-c2ccncc2)c(-c2ccc(OCc3cc(OCC[18F])c4ccccc4n3)cc2)n1` has a Drug uptake [1] of 1.055 % ID/g, a Drug uptake [2] of 6.88 % ID/g and a Drug uptake [3] of 0.189 % ID/g. It also gave a Drug uptake [4] of 0.302 % ID/g, a Drug uptake [5] of 0.765 % ID/g and a Drug uptake [6] of 0.132 % ID/g. For the same compound, the Drug uptake [7] was 0.259 % ID/g, the Drug uptake [8] was 0.134 % ID/g and the Drug uptake [9] was 0.247 % ID/g. For the same compound, the Ratio [10] was over 3, the Drug uptake [11] was “Active” and the remaining at 1.5 h [12] was 57%. The Drug uptake [13] was 0.226 % ID/g, the Drug uptake [14] was 2.2 % ID/g and the Retention_time [15] was 10.5 min. For the same compound, the Ratio [16] was over 3, the Drug uptake [17] was “Active” and the Ratio [18] was over 2. For the same compound, the Ratio [19] was over 2, the Drug uptake [20] was 0.091 % ID/g and the Drug uptake [21] was “Active”. The Drug uptake [22] was 0.101 % ID/g, the Ratio [23] was over 3 and the Drug uptake [24] was 0.118 % ID/g. It also gave a Ratio [25] of over 3, a Drug uptake [26] of 0.213 % ID/g and a remaining at 0.5 h [27] of 90%. It also gave a Drug uptake [28] of 0.362 % ID/g, a Ratio [29] of over 3 and a Drug uptake [30] of 0.215 % ID/g. For the same compound, the Ratio [31] was over 3, the Drug uptake [32] was 6.98 % ID/g and the Ratio [33] was over 3. The Drug uptake [34] was 0.078 % ID/g, the remaining at 0.25 h [35] was 93% and the Drug uptake [36] was 0.142 % ID/g. It also gave a Drug uptake [37] of 3.29 % ID/g, a remaining at 2 min [38] of 98% and a remaining at 1 h [39] of 75%.
